This sample holds only a part of the variants without activity.
B1: tRNA (parent)
chain: GUUCCGUUGGCGUAAUGGUAACGCGUCUCCCUCCUAAGGAGAAGACUGCGGGUUCGAGUCCCGUACGGAACG

Variants of: B1
Assay: yeast fitness relative to wild type (ratio to wild type); higher = fitter; tRNA-Arg(CCU), competitive growth, 37 C, YPD
How it was run: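 For this measurement, the tRNA-Arg(CCU) gene was varied by chemical synthesis at a 3% per-site mutation rate across 69 sites, and each variant was placed at the native genomic locus in Saccharomyces cerevisiae. The pooled strains went through a 24-hour competition in YPD at 37°C in six parallel replicates, with amplicons from start and end populations read by 100-nucleotide paired-end sequencing. Darwinian fitness relative to wild type followed from the change in each genotype's frequency. Genotypes needed ≥ 100 starting reads, and estimates < 0.5 were set to 0.5.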
For G12A A21G C46G G51A G67C, the yeast fitness was ≤ 0.5.
In the case of G12A C29G C66U, the yeast fitness is reported as 0.574.
G12A A42C showed a yeast fitness of 0.89.
For G12A A42U, the yeast fitness was 0.856.
In the case of G12C A21U C34U A69C, the yeast fitness is reported as ≤ 0.5.
In the case of G12A C29A C60U, the yeast fitness is reported as ≤ 0.5.
For G12C A36C G50A, the yeast fitness was ≤ 0.5.
With G12A C24G U35A A36G A40C G67A the yeast fitness was ≤ 0.5.
With G12A A20G A21U A40G the yeast fitness was ≤ 0.5.
For G12A A42G C66G G67C, the yeast fitness was ≤ 0.5.
With G12A C49A G68A the yeast fitness was ≤ 0.5.
G12A U59C gave a yeast fitness of 0.993.
In the case of G12C C22U C31A C60G, the yeast fitness is reported as ≤ 0.5.
With G12A U13A A14G A21G C33U the yeast fitness was ≤ 0.5.
With G12A C24U C49G G56C G58A the yeast fitness was ≤ 0.5.
For G12A C22A C24A A65U, the yeast fitness was ≤ 0.5.
In the case of G12A C34U A37U G41A C55U A69C, the yeast fitness is reported as ≤ 0.5.
Work on G12C A20U C30U C49U C55U C66U yielded a yeast fitness of 0.559.
With G12A U19A C31G C34U A57G the yeast fitness was ≤ 0.5.
Variant G12A C31U C61U A70G has a yeast fitness of 0.541.
With G12C C22G G23A A37C A43C C62G G63A C66G A69G the yeast fitness was ≤ 0.5.
For G12A C33U G39C C66G, the yeast fitness was ≤ 0.5.
For G12C A20U, the yeast fitness was 0.75.
For G12C A20C, the yeast fitness was 0.699.
In the case of G12A U16A U64G, the yeast fitness is reported as ≤ 0.5.
In the case of G12A A20C C24G U54A C60G C66U, the yeast fitness is reported as ≤ 0.5.
With G12A C34U A37U G41A G50C the yeast fitness was 0.561.
G12C A20C A43U showed a yeast fitness of 0.632.
With G12C A20C A43C the yeast fitness was ≤ 0.5.
G12C A14G G25A G41C C61U G67A gave a yeast fitness of 0.573.
With G12A G52C C55U A65U the yeast fitness was ≤ 0.5.
G12A C31U U53A U54G G58C C62U gave a yeast fitness of 0.635.
For G12A G51C C62A, the yeast fitness was ≤ 0.5.
Variant G12A U28A A40U has a yeast fitness of 0.647.
In the case of G12C A69C, the yeast fitness is reported as 0.806.
For G12A U19C A21U A45U G50A G68C A69U, the yeast fitness was ≤ 0.5.
G12A C46U C62U gave a yeast fitness of 0.732.
For G12A A21G C46G G51A A69U, the yeast fitness was ≤ 0.5.
In the case of G12A U19C G23A U32C A43C G48C U64C, the yeast fitness is reported as ≤ 0.5.
With G12A G44C A65G the yeast fitness was 0.649.
Work on G12C A20C G50A C60U yielded a yeast fitness of 0.56.
Variant G12A C34G has a yeast fitness of 0.644.
G12A C61A gave a yeast fitness of 0.659.
Variant G12A C61U has a yeast fitness of 0.924.
G12A G25C gave a yeast fitness of 0.961.
G12A U19G gave a yeast fitness of 0.893.
Work on G12C A14C U26C A40G C66U A69U yielded a yeast fitness of 0.598.
For G12A U32C A40C G51A, the yeast fitness was ≤ 0.5.
In the case of G12A C24A U64C, the yeast fitness is reported as 0.682.
In the case of G12A A21G G39A A45G G50A A69U, the yeast fitness is reported as ≤ 0.5.
In the case of G12C A14G C22U U54C C61U, the yeast fitness is reported as ≤ 0.5.
For G12A C30U A40U C49A G56A A57U, the yeast fitness was ≤ 0.5.
For G12C C29G C46G G51A G52A, the yeast fitness was ≤ 0.5.
In the case of G12A C22G C29U, the yeast fitness is reported as 0.551.
For G12C C24U G48C G68A A69C, the yeast fitness was ≤ 0.5.
With G12A U13C C33U C34U A42C G50A the yeast fitness was ≤ 0.5.
In the case of G12A U13A G41C A45C C66U, the yeast fitness is reported as ≤ 0.5.
In the case of G12C A43G G63A, the yeast fitness is reported as 0.556.
With G12A A20G U26C C31G C33U A42U G67C the yeast fitness was ≤ 0.5.
In the case of G12A U13C C49G U59A, the yeast fitness is reported as ≤ 0.5.
For G12C A20C C31G U64A, the yeast fitness was ≤ 0.5.
For G12C C29G G51A G68C, the yeast fitness was ≤ 0.5.
With G12A A21G C34U G67U the yeast fitness was ≤ 0.5.
In the case of G12A G25A U32C, the yeast fitness is reported as 0.749.
Work on G12A C46A yielded a yeast fitness of 1.05.
With G12A C61A G67A the yeast fitness was ≤ 0.5.
Variant G12A U26A C46U has a yeast fitness of 0.543.
In the case of G12A C55A A65C, the yeast fitness is reported as ≤ 0.5.
In the case of G12C C27A A37G C49U, the yeast fitness is reported as ≤ 0.5.
G12A C27U U32A gave a yeast fitness of 0.702.
In the case of G12A C24A A36U A37G C61U G67U, the yeast fitness is reported as ≤ 0.5.
G12A A40C A65C gave a yeast fitness of 0.655.
For G12C C24G A40G, the yeast fitness was ≤ 0.5.
For G12A A15U C24G G63C, the yeast fitness was ≤ 0.5.
With G12C A43C C61G the yeast fitness was ≤ 0.5.
With G12A A42C G50C the yeast fitness was ≤ 0.5.
With G12C A21C U26C C60A C61A the yeast fitness was ≤ 0.5.
Variant G12C C22U U32C has a yeast fitness of 0.692.
For G12C A45U C61G, the yeast fitness was 0.528.
In the case of G12C C22U U28A, the yeast fitness is reported as 0.52.
G12A C31U C61G gave a yeast fitness of 0.543.
With G12A U16A the yeast fitness was 0.974.
With G12A G23C the yeast fitness was 0.733.
For G12A G17C G58A A70G, the yeast fitness was ≤ 0.5.
With G12A A20G A45U C49G A57U the yeast fitness was ≤ 0.5.
With G12A C24U C55G A70U the yeast fitness was 0.531.
For G12C C24G G51C C62A U64G, the yeast fitness was 0.59.
For G12A C31U, the yeast fitness was 0.919.
With G12A U13G U19C A21G G52A U59G the yeast fitness was ≤ 0.5.
With G12A G25C C60U A69C the yeast fitness was ≤ 0.5.
In the case of G12A C22G C27A, the yeast fitness is reported as 0.663.
In the case of G12A C24G U26G G39C C49G A65G, the yeast fitness is reported as ≤ 0.5.
In the case of G12A G51A C61A, the yeast fitness is reported as ≤ 0.5.
G12A A40C C66U showed a yeast fitness of 0.532.
Variant G12A U28C has a yeast fitness of 1.06.
For G12A U28G, the yeast fitness was 0.607.
Work on G12C C22A yielded a yeast fitness of 1.
For G12A U28A U54C, the yeast fitness was ≤ 0.5.
In the case of G12A G41A G51C, the yeast fitness is reported as ≤ 0.5.
With G12A U54A the yeast fitness was 0.679.
Work on G12A U54C yielded a yeast fitness of 0.797.
For G12A A20U G23C U32C A69G, the yeast fitness was ≤ 0.5.
With G12A U16G C49U G63A the yeast fitness was 0.705.
G12C C27U gave a yeast fitness of 0.805.
For G12A G39A G68A, the yeast fitness was 0.528.
For G12A C34A G52C C60A, the yeast fitness was ≤ 0.5.
Work on G12A G48A A57G G68C yielded a yeast fitness of 0.569.
For G12C A20C U47A A70G, the yeast fitness was 0.755.
Work on G12C C30G A37U G41A G58C yielded a yeast fitness of 0.581.
With G12C A15U C24A U54A C62U A65G G68A the yeast fitness was ≤ 0.5.
With G12A A15U C22A U26A C33G G38C G41C A43C U47G G67C the yeast fitness was ≤ 0.5.
In the case of G12C A15G C29U A42U U47C C62U, the yeast fitness is reported as ≤ 0.5.
Variant G12A A45U has a yeast fitness of 1.03.
In the case of G12A A45G, the yeast fitness is reported as 0.953.
With G12A C29U G56C the yeast fitness was ≤ 0.5.
For G12C C29G G48C, the yeast fitness was ≤ 0.5.
In the case of G12C A65C, the yeast fitness is reported as 0.783.
In the case of G12C A65G, the yeast fitness is reported as 0.783.
G12A A37U gave a yeast fitness of 0.653.
For G12C C27U G58C A69C, the yeast fitness was 0.657.
Work on G12A G25A G68C yielded a yeast fitness of 0.645.
Variant G12A G67C has a yeast fitness of 0.848.
For G12A G67U, the yeast fitness was 0.797.
In the case of G12C A45C, the yeast fitness is reported as 0.75.
With G12A C33U A36C G51C A57U the yeast fitness was ≤ 0.5.
G12A G25A C27U gave a yeast fitness of 0.596.
G12A G25A G52A gave a yeast fitness of 0.583.
For G12A U19G A20G U35C A40U, the yeast fitness was ≤ 0.5.
For G12A C24G A40C A43C C46U G56A G68C A69U, the yeast fitness was ≤ 0.5.
For G12A A21G A40U G67U, the yeast fitness was ≤ 0.5.
For G12C C22U U54C C61U G68A, the yeast fitness was ≤ 0.5.
With G12A U13A G67U the yeast fitness was 0.537.
Variant G12A A40G C46A has a yeast fitness of 0.752.
In the case of G12A C29U U35A G44C C61A, the yeast fitness is reported as ≤ 0.5.
For G12A A15G G25C C30G G67C, the yeast fitness was ≤ 0.5.
For G12A C33U C46A C55G, the yeast fitness was ≤ 0.5.
In the case of G12A U26A C31U G48A, the yeast fitness is reported as 0.711.
Work on G12C A20C U32A C33G yielded a yeast fitness of 0.536.
Work on G12A C29G A65U yielded a yeast fitness of 0.58.
In the case of G12A C30U U47A G67C, the yeast fitness is reported as ≤ 0.5.
Work on G12A A21G G44A C46U A69C yielded a yeast fitness of 0.507.
With G12C C30U A43G the yeast fitness was 0.515.
With G12A U32C A40G the yeast fitness was ≤ 0.5.
In the case of G12A A43U A45C, the yeast fitness is reported as ≤ 0.5.
G12A C33U A36C gave a yeast fitness of 0.563.
With G12A U16G G48A G68A the yeast fitness was 0.705.
For G12A A45G C62U, the yeast fitness was 0.531.
Variant G12A C33A U54G A70C has a yeast fitness of 0.541.
In the case of G12A A43U A45C U54C G67C, the yeast fitness is reported as 0.525.
In the case of G12A G41A C60G A65G, the yeast fitness is reported as 0.559.
With G12A C22U A57U the yeast fitness was ≤ 0.5.
For G12C C30U C33G U47G, the yeast fitness was ≤ 0.5.
For G12A U28G U35C, the yeast fitness was ≤ 0.5.
For G12A C30G A40C, the yeast fitness was ≤ 0.5.
With G12A A37U A42C the yeast fitness was 0.559.
With G12A A36U the yeast fitness was 0.612.
With G12C A15U G25A the yeast fitness was 0.696.
Variant G12C A69C A70U has a yeast fitness of 0.688.
G12A C55G gave a yeast fitness of 0.639.
With G12A C55A the yeast fitness was 0.6.
G12A C27G A43U showed a yeast fitness of 0.53.
In the case of G12A C24A C34A C49A G63U G67A, the yeast fitness is reported as ≤ 0.5.
G12C A37G G38A A45U showed a yeast fitness of 0.506.
For G12A G17C C46U, the yeast fitness was ≤ 0.5.
G12C C22U A43C G68C gave a yeast fitness of 0.556.
Variant G12C A14C C60G has a yeast fitness of 0.618.
For G12A U13A A42C A70U, the yeast fitness was ≤ 0.5.
